Tests used:
[1] = tested on: HL-60; assay: Percent of differentiated in HL-60 cells was determined by dividing number of viable differentiated cells by total number of viable cells, at a concentration of 3.0 mM; type: functional, Homo sapiens
Method in brief: (§1)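 HL-60 cells started at 2×10^5/mL and counted on day 4. Test agents were added from ethanol or Me2SO, with final Me2SO at most 77 mM. Differentiation was scored by formazan production, which requires superoxide from living cells. % D is the number of viable differentiated cells divided by the total number of viable cells.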

[2] = tested on: HL-60; assay: Percent of viability for HL-60 cells was determined by dividing number of viable differentiated cells by total number of viable cells, at concentration of 3.0 mM; type: functional, Homo sapiens
Method in brief: (§2)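 HL-60 cultures were seeded at 2×10^5/mL with agent added from ethanol or Me2SO, final Me2SO up to 77 mM, and harvested on day 4. Total cells were counted on a Coulter counter, and the viable fraction of total cells was determined by trypan blue exclusion.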

[3] = tested on: HL-60; assay: Percent of viability for HL-60 cells was determined by dividing number of viable differentiated cells by total number of viable cells, at concentration of 1.0 mM; type: functional, Homo sapiens; method in brief: as §2
[4] = tested on: HL-60; assay: Percent of differentiated in HL-60 cells was determined by dividing number of viable differentiated cells by total number of viable cells, at a concentration of 2.0 mM; type: functional, Homo sapiens; method in brief: as §1
[5] = tested on: HL-60; assay: Percent of differentiated in HL-60 cells was determined by dividing number of viable differentiated cells by total number of viable cells, at a concentration of 1.0 mM; type: functional, Homo sapiens; method in brief: as §1
[6] = tested on: HL-60; assay: Differentiation studies was conducted with the HL-60 human myeloid leukemia cell line and Total cells were counted with a Coulter counter, at a concentration of 3.0 mM; type: functional
Method in brief: (§3)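 HL-60 cells seeded at 2×10^5/mL with test agent added from ethanol or Me2SO stock; final Me2SO no more than 77 mM. Total cells counted on a Coulter counter on day 4.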

[7] = tested on: HL-60; assay: Percent of viability for HL-60 cells was determined by dividing number of viable differentiated cells by total number of viable cells, at concentration of 2.5 mM; type: functional, Homo sapiens; method in brief: as §2
[8] = tested on: HL-60; assay: Percent of viability for HL-60 cells was determined by dividing number of viable differentiated cells by total number of viable cells, at concentration of 2.0 mM; type: functional, Homo sapiens; method in brief: as §2
[9] = tested on: HL-60; assay: Differentiation studies was conducted with the HL-60 human myeloid leukemia cell line and total cells were counted with a Coulter counter, at a concentration of 2.0 mM; type: functional; method in brief: as §3
[10] = tested on: HL-60; assay: Differentiation studies was conducted with the HL-60 human myeloid leukemia cell line and Total cells were counted with a Coulter counter, at a concentration of 2.5 mM; type: functional; method in brief: as §3
[11] = tested on: HL-60; assay: Differentiation studies was conducted with the HL-60 human myeloid leukemia cell line and total cells were counted with a Coulter counter, at a concentration of 1.0 mM; type: functional; method in brief: as §3
[12] = tested on: HL-60; assay: Percent of differentiated in HL-60 cells was determined by dividing number of viable differentiated cells by total number of viable cells, at a concentration of 2.5 mM; type: functional, Homo sapiens; method in brief: as §1
[13] = tested on: HL-60; assay: Percent of viability for HL-60 cells was determined by dividing number of viable differentiated cells by total number of viable cells, at concentration of 0.5 mM; type: functional, Homo sapiens; method in brief: as §2
[14] = tested on: HL-60; assay: Percent of differentiated HL-60 cells was determined by dividing number of viable differentiated cells by total number of viable cells, at a concentration of 0.3 mM; type: functional, Homo sapiens; method in brief: as §1
[15] = tested on: HL-60; assay: Percent of differentiated HL-60 cells was determined by dividing number of viable differentiated cells by total number of viable cells, at a concentration of 0.4 mM; type: functional, Homo sapiens; method in brief: as §1
[16] = tested on: HL-60; assay: Percent of differentiated HL-60 cells was determined by dividing number of viable differentiated cells by total number of viable cells, at a concentration of 0.1 mM; type: functional, Homo sapiens; method in brief: as §1
[17] = tested on: HL-60; assay: Differentiation studies was conducted with the HL-60 human myeloid leukemia cell line andTotal cells were counted with a Coulter counter, at a concentration of 0.3 mM; type: functional; method in brief: as §3
[18] = tested on: HL-60; assay: Percent of viability for HL-60 cells was determined by dividing number of viable differentiated cells by total number of viable cells, at concentration of 0.4 mM; type: functional, Homo sapiens; method in brief: as §2
[19] = tested on: HL-60; assay: Percent of differentiated HL-60 cells was determined by dividing number of viable differentiated cells by total number of viable cells, at a concentration of 0.5 mM; type: functional, Homo sapiens; method in brief: as §1
[20] = tested on: HL-60; assay: Percent of viability for HL-60 cells was determined by dividing number of viable differentiated cells by total number of viable cells, at concentration of 0.1 mM; type: functional, Homo sapiens; method in brief: as §2
[21] = tested on: HL-60; assay: Percent of viability for HL-60 cells was determined by dividing number of viable differentiated cells by total number of viable cells, at concentration of 0.3 mM; type: functional, Homo sapiens; method in brief: as §2
[22] = tested on: HL-60; assay: Differentiation studies was conducted with the HL-60 human myeloid leukemia cell line andTotal cells were counted with a Coulter counter, at a concentration of 0.4 mM; type: functional; method in brief: as §3
[23] = tested on: HL-60; assay: Differentiation studies was conducted with the HL-60 human myeloid leukemia cell line and total cells were counted with a Coulter counter, at a concentration of 0.1 mM; type: functional; method in brief: as §3
[24] = tested on: HL-60; assay: Differentiation studies was conducted with the HL-60 human myeloid leukemia cell line andTotal cells were counted with a Coulter counter, at a concentration of 0.5 mM; type: functional; method in brief: as §3
[25] = tested on: HL-60; assay: Percent of differentiated HL-60 cells was determined by dividing number of viable differentiated cells by total number of viable cells, at a concentration of 2.0 mM; type: functional, Homo sapiens; method in brief: as §1
[26] = tested on: HL-60; assay: Percent of differentiated HL-60 cells was determined by dividing number of viable differentiated cells by total number of viable cells, at a concentration of 1.0 mM; type: functional, Homo sapiens; method in brief: as §1
[27] = tested on: HL-60; assay: Percent of differentiated HL-60 cells was determined by dividing number of viable differentiated cells by total number of viable cells, at a concentration of 3.0 mM; type: functional, Homo sapiens; method in brief: as §1
[28] = tested on: HL-60; assay: Percent of differentiated HL-60 cells was determined by dividing number of viable differentiated cells by total number of viable cells, at a concentration of 2.5 mM; type: functional, Homo sapiens; method in brief: as §1
[29] = tested on: HL-60; assay: Differentiation studies was conducted with the HL-60 human myeloid leukemia cell line and Total cells were counted with a Coulter counter, at a concentration of 1.5 mM; type: functional; method in brief: as §3
[30] = tested on: HL-60; assay: Differentiation studies was conducted with the HL-60 human myeloid leukemia cell line and Total cells were counted with a Coulter counter, at a concentration of 2.0 mM (number of experiments = 1); type: functional; method in brief: as §3
[31] = tested on: HL-60; assay: Percent of viability for HL-60 cells was determined by dividing number of viable differentiated cells by total number of viable cells, at concentration of 1.5 mM; type: functional, Homo sapiens; method in brief: as §2
[32] = tested on: HL-60; assay: Percent of differentiated HL-60 cells was determined by dividing number of viable differentiated cells by total number of viable cells, at a concentration of 1.5 mM; type: functional, Homo sapiens; method in brief: as §1
[33] = tested on: HL-60; assay: Differentiation studies was conducted with the HL-60 human myeloid leukemia cell line and Total cells were counted with a Coulter counter, at a concentration of 4.0 mM; type: functional; method in brief: as §3
[34] = tested on: HL-60; assay: Percent of differentiated HL-60 cells was determined by dividing number of viable differentiated cells by total number of viable cells, at a concentration of 4.0 mM; type: functional, Homo sapiens; method in brief: as §1
[35] = tested on: HL-60; assay: Percent of viability for HL-60 cells was determined by dividing number of viable differentiated cells by total number of viable cells, at concentration of 4.0 mM; type: functional, Homo sapiens; method in brief: as §2
[36] = tested on: HL-60; assay: Differentiation studies was conducted with the HL-60 human myeloid leukemia cell line and total cells were counted with a Coulter counter, at a concentration of 38 mM; type: functional; method in brief: as §3
[37] = tested on: HL-60; assay: Differentiation studies was conducted with the HL-60 human myeloid leukemia cell line and Total cells were counted with a Coulter counter, at a concentration of 77 mM; type: functional; method in brief: as §3
[38] = tested on: HL-60; assay: Percent of differentiated HL-60 cells was determined by dividing number of viable differentiated cells by total number of viable cells, at a concentration of 64 mM; type: functional, Homo sapiens; method in brief: as §1
[39] = tested on: HL-60; assay: Percent of differentiated HL-60 cells was determined by dividing number of viable differentiated cells by total number of viable cells, at a concentration of 38 mM; type: functional, Homo sapiens; method in brief: as §1
[40] = tested on: HL-60; assay: Percent of differentiated HL-60 cells was determined by dividing number of viable differentiated cells by total number of viable cells, at a concentration of 77 mM; type: functional, Homo sapiens; method in brief: as §1
[41] = tested on: HL-60; assay: Percent of viability for HL-60 cells was determined by dividing number of viable differentiated cells by total number of viable cells, at concentration of 38 mM; type: functional, Homo sapiens; method in brief: as §2
[42] = tested on: HL-60; assay: Percent of viability for HL-60 cells was determined by dividing number of viable differentiated cells by total number of viable cells, at concentration of 64 mM; type: functional, Homo sapiens; method in brief: as §2
[43] = tested on: HL-60; assay: Differentiation studies was conducted with the HL-60 human myeloid leukemia cell line and Total cells were counted with a Coulter counter, at a concentration of 64 mM; type: functional; method in brief: as §3
[44] = tested on: HL-60; assay: Percent of viability for HL-60 cells was determined by dividing number of viable differentiated cells by total number of viable cells, at concentration of 77 mM; type: functional, Homo sapiens; method in brief: as §2

## O=C1CCCCN1CCCCCCN1CCCCC1=O
[1]
  D: 87%
[2]
  V: 25%
[3]
  V: 87%
[4]
  D: 40%
[5]
  D: 12%
[6]
  Total cells: 370000 mL
[7]
  V: 62%
[8]
  V: 65%
[9]
  Total cells: 760000 mL
[10]
  Total cells: 680000 mL
[11]
  Total cells: 830000 mL
[12]
  D: 72%

## CC1(C)NC(=O)N(CCCCCCN2C(=O)NC(C)(C)C2=O)C1=O
[13]
  V: 43%
[14]
  D: 26%
[15]
  D: 45%
[16]
  D: 9%
[17]
  Total cells: 480000 mL
[18]
  V: 53%
[19]
  D: 76%
[20]
  V: 96%
[21]
  V: 82%
[22]
  Total cells: 420000 mL
[23]
  Total cells: 870000 mL
[24]
  Total cells: 310000 mL

## CC(=O)N(C)CCCCCCN(C)C(C)=O
[2]
  V: 30%
[3]
  V: 90%
[6]
  Total cells: 420000 mL
[25]
  D: 74%
[26]
  D: 10%
[7]
  V: 32%
[8]
  V: 57%
[9]
  Total cells: 700000 mL
[10]
  Total cells: 510000 mL
[11]
  Total cells: 1.12e+06 mL
[27]
  D: 94%
[28]
  D: 93%

## CC(=O)N(CCCCCCN(C(C)=O)C(C)=O)C(C)=O
[1]
  D: 80%
[2]
  V: 45%
[4]
  D: 65%
[6]
  Total cells: 300000 mL
[7]
  V: 51%
[8]
  V: 71%
[9]
  Total cells: 530000 mL
[10]
  Total cells: 480000 mL
[12]
  D: 76%

## CC(=O)NCCCCCC(=O)N(C)C
[3]
  V: 85%
[29]
  Total cells: 1.07e+06 mL
[30]
  Total cells: 940000 mL
[25]
  D: 12%
[26]
  D: 24%
[31]
  V: 78%
[8]
  V: 82%
[11]
  Total cells: 700000 mL
[32]
  D: 13%

## CNC(=O)CCCCCNC(C)=O
[33]
  Total cells: 690000 mL
[2]
  V: 72%
[6]
  Total cells: 680000 mL
[34]
  D: 71%
[35]
  V: 56%
[27]
  D: 40%

## C[S+](C)[O-] [DIMETHYL SULFOXIDE]
[36]
  Total cells: 970000 cells/mL
[37]
  Total cells: 930000 cells/mL
[38]
  D: 9%
[39]
  D: 6%
[40]
  D: 6%
[41]
  V: 97%
[42]
  V: 96%
[43]
  Total cells: 980000 cells/mL
[44]
  V: 94%

## CC(=O)NCCCCCCNC(C)=O [HEXAMETHYLENEBISACETAMIDE]
[33]
  Total cells: 390000 mL
[2]
  V: 68%
[6]
  Total cells: 520000 mL
[25]
  D: 32%
[34]
  D: 84%
[8]
  V: 74%
[9]
  Total cells: 690000 mL
[35]
  V: 29%
[27]
  D: 59%

Reference: ChEMBL document CHEMBL1123846, “Chemical differentiating agents. Differentiation of HL-60 cells by hexamethylenebis[acetamide] analogues” (1987)
